Three compounds from ChEMBL document CHEMBL3792343, “10-Boronic acid substituted camptothecin as prodrug of SN-38” (Eur J Med Chem, 2016) can be followed below.

Data set [1] can be described thus: Prodrug activation in pH 7.4 phosphate buffer assessed as H2O2-mediated SN38 release incubated for 8 hrs by HPLC analysis. As to conditions: pH 7.4, 8 h. The method, boiled down:
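Prodrug (1 mM) in phosphate buffer pH 7.4 with H2O2 at 0.5–10 mM final, 37 °C for 8 h. Quenched with equal volume of 50 mM sodium thiosulfate; SN-38 release quantified by HPLC.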

Data set [2] deals with T1, DNA topoisomerase 1 (Homo sapiens) (UniProt P11387).
T1 sequence (whole entry): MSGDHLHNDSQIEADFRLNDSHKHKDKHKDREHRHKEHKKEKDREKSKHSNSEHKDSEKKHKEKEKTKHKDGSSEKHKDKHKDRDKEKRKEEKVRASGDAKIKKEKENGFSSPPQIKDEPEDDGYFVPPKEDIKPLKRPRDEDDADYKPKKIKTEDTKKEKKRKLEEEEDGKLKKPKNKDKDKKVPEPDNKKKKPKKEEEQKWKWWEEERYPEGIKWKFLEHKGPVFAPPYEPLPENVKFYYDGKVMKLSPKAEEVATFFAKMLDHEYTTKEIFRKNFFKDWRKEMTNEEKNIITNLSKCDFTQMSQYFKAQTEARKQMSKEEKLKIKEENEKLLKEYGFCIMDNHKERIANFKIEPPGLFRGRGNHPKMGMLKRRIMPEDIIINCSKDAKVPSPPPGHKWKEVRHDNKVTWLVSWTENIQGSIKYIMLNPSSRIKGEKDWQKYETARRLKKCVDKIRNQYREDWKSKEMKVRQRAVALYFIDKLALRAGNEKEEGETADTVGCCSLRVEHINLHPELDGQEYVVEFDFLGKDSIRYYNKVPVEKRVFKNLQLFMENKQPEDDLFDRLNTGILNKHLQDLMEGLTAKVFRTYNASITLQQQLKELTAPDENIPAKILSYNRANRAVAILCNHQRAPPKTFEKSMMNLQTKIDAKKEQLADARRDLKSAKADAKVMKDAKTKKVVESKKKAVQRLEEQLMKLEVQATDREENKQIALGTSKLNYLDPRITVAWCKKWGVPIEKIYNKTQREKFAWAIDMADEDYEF
The experiment in a line: Inhibition of topoisomerase 1 (unknown origin) assessed as reduction in enzyme-mediated relaxation of supercoiled pBR322 DNA at 100 uM after 30 mins by agarose gel electrophoresis.

Data set [3] can be described thus: Antitumor activity against human U87MG cells xenografted in mouse assessed as tumor volume at 2 mg/kg, ip administered as q3w/14 days regime relative to control. The format is functional, U-87MG ATCC. Summed up:
(§1)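 Mice bearing U87MG xenografts randomised at about 130 mm3 tumour volume (n = 12 control, n = 6 per treatment); dosing i.p. three times a week to end of study (q3w/14). Read-out is relative tumour volume (RTV), with T/C (%) versus untreated control; significance by Student's t-test.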
Background: In xenograft studies the graft and the host belong to different species.

The subject of data set [4] is Mus musculus. The experiment in a line: Toxicity in mouse xenografted with human U87MG cells assessed as death at 2 mg/kg, ip administered as q3w/14 days regime. The format is organism-based, U-87MG ATCC. The settings on record: in vivo, 336 h.
The test system of data set [5] is Mus musculus. The experiment in a line: Toxicity in mouse xenografted with human U87MG cells assessed as overt signs of symptoms at 2 mg/kg, ip administered as q3w/14 days regime. The format is organism-based, U-87MG ATCC. The settings on record: in vivo, 336 h.
Data set [6] in a line: Cytotoxicity against human HCT15 cells assessed as growth inhibition after 72 hrs by SRB assay. The format is functional, cell-based. The settings on record: HCT-15, 72 h. Summed up:
(§2)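 Cells from ATCC, 6,000–10,000 per well, treated in triplicate with graded concentrations for 72 h at 37 °C. Growth inhibition read by sulforhodamine B staining; IC50 taken from dose–response curves.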

Data set [7] deals with MCF7. The experiment in a line: Drug level in human MCF7 cells at 10^-5 M after 2 days by HPLC analysis. The format is ADME, cell-based. The settings on record: mcf7, 48 h, 10 µM. Summed up: (§3)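 MCF-7 cells exposed to 10^-5 M prodrug for 2 days; culture medium collected, centrifuged to remove cells, diluted to fixed volume and analysed by HPLC. Prodrug and SN-38 identified by retention time; relative amounts taken from chromatographic peak areas.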

Data set [8] is described as follows: Antitumor activity against human U87MG cells xenografted in mouse assessed as tumor volume at 0.5 mg/kg, ip administered as q3w/14 days regime relative to control. The format is functional, U-87MG ATCC. The method, boiled down:
as §1

In data set [9] the test system is Mus musculus. In words: Toxicity in mouse xenografted with human U87MG cells assessed as death at 0.5 mg/kg, ip administered as q3w/14 days regime. The format is organism-based, U-87MG ATCC. As to conditions: in vivo, 336 h.
The subject of data set [10] is MCF7. In words: Retention time in human MCF7 cells at 10^-5 M by HPLC analysis. The format is ADME, cell-based. The settings on record: mcf7, 10 µM. Summed up:
as §3

Data set [11] concerns MCF7. The experiment in a line: Cytotoxicity against human MCF7 cells assessed as growth inhibition after 72 hrs by SRB assay. The settings on record: MCF7, 72 h. The format is functional, cell-based. The method, boiled down:
as §2
For orientation: Sulforhodamine B stains cellular protein and so reports cell mass.

A further data set relates to U-251. In words: Cytotoxicity against human U251 cells assessed as growth inhibition after 72 hrs by SRB assay. The format is functional, cell-based. The settings on record: U-251, 72 h. Summed up:
as §2

For data set [12], the system named is Mus musculus. The experiment in a line: Toxicity in mouse xenografted with human U87MG cells assessed as change in body weight at 2 mg/kg, ip administered as q3w/14 days regime (reference value: 23.12%). The format is organism-based, U-87MG ATCC. As to conditions: in vivo, 336 h.
The next data set has as its system MDA-MB-231. The experiment in a line: Cytotoxicity against human MDA-MB-231 cells assessed as growth inhibition after 72 hrs by SRB assay. The format is functional, cell-based. As to conditions: MDA-MB-231, 72 h. Summed up:
as §2

The subject of another data set is HT-29. The experiment in a line: Cytotoxicity against human HT-29 cells assessed as growth inhibition after 72 hrs by SRB assay. The format is functional, cell-based. As to conditions: HT-29, 72 h. Summed up: as §2
Data set [13] deals with Mus musculus. The experiment in a line: Toxicity in mouse xenografted with human U87MG cells assessed as change in body weight at 0.5 mg/kg, ip administered as q3w/14 days regime (reference value: 23.12%). The format is organism-based, U-87MG ATCC. As to conditions: in vivo, 336 h.
Data set [14] is described as follows: Cytotoxicity against human U87MG cells assessed as growth inhibition after 72 hrs by SRB assay. As to conditions: U-87 MG. The format is functional, cell-based, U-87MG ATCC. The method, boiled down:
as §2

In data set [15] the test system is Mus musculus. In words: Toxicity in mouse xenografted with human U87MG cells assessed as anaphylactic reaction at 2 mg/kg, ip administered as q3w/14 days regime. As to conditions: in vivo, 336 h. The format is organism-based, U-87MG ATCC.
For data set [16], the system named is Mus musculus. In words: Toxicity in mouse xenografted with human U87MG cells assessed as change in body weight at 15 mg/kg, ip administered as q3w/14 days regime (reference value: 23.12%). The format is organism-based, U-87MG ATCC. As to conditions: in vivo, 336 h.
The nature of data set [17]: Antitumor activity against human U87MG cells xenografted in mouse assessed as tumor volume at 15 mg/kg, ip administered as q3w/14 days regime relative to control. The format is functional, U-87MG ATCC. Summed up:
as §1

The test system of data set [18] is Mus musculus. In words: Toxicity in mouse xenografted with human U87MG cells assessed as death at 15 mg/kg, ip administered as q3w/14 days regime. The format is organism-based, U-87MG ATCC. As to conditions: in vivo, 336 h.

The source made the active and inactive calls. The calls are words filed in the database; no cut-off is given here.

The T/C is the result in the treated group divided by that in the control group, in per cent. As a reminder, the IC50 is the concentration that gives 50% inhibition.

Turning to `CCc1c2c(nc3ccc(B(O)O)cc13)-c1cc3c(c(=O)n1C2)COC(=O)[C@]3(O)CC`, in [1], the Drug metabolism entry is listed as “Dose-dependent effect”. Besides, the inhibition result in [2] is “Active”. For the same compound, the T/C worked out at 28.1% in data set [3] and 105.99% in [8]. Also, the Activity entry in the data set on Mus musculus [4] was “Non-toxic”; in the data set on Mus musculus [5], “Non-toxic”; in the data set with Mus musculus [9], “Non-toxic”; in the data set on Mus musculus [12], 2.11%; in the data set with Mus musculus [13], 12.69%; with Mus musculus [15], “Non-toxic”. The IC50 in data set [6] was found to be 18 nM; in the data set on MCF7 [11] it was 628 nM; in the data set with U-251, 36 nM; with MDA-MB-231, 4280 nM; in the data set on HT-29, 47 nM; in [14] it was 47 nM. The compound also showed a Drug uptake with MCF7 [7] of 59%. Moreover, in the data set with MCF7 [10], the Retention_time is recorded as 12.87 min.
In the case of `CCc1c2c(nc3ccc(B4OC(C)(C)C(C)(C)O4)cc13)-c1cc3c(c(=O)n1C2)COC(=O)[C@]3(O)CC`, the Activity with Mus musculus [16] was 15.88%; in the data set with Mus musculus [18], “Non-toxic”. For the same compound, the T/C in data set [17] was 8.39%.
As to `CCc1c2c(nc3ccc(O)cc13)-c1cc3c(c(=O)n1C2)COC(=O)[C@]3(O)CC` [7-ETHYL-10-HYDROXYCAMPTOTHECIN], the IC50 was determined as 8 nM in data set [6]; 515 nM with MCF7 [11]; 21 nM in the data set on U-251; 1970 nM in the data set with MDA-MB-231; 54 nM in the data set on HT-29; 30 nM in data set [14]. Also, the Retention_time in the data set on MCF7 [10] amounted to 8.85 min.
